Converted amounts (≈) assume the structure as drawn.
Tests used:
[1] = system: Staphylococcus epidermidis; assay: Minimum inhibitory concentration against Staphylococcus epidermidis ATCC 12228; format: functional
In short: (§1)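 MIC (µg/mL) by microbroth dilution in Iso-Sensitest broth; final inoculum 10^4 cfu/mL; 24 h at 37 °C in air.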

Streptococcus pneumoniae = assay: Minimum inhibitory concentration against Streptococcus pneumoniae L 44; format: functional
In short: (§2)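 MIC (µg/mL) by microbroth dilution in Todd-Hewitt broth, final inoculum 10^4 cfu/mL, incubated 24 h at 37 °C in air.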

[2] = system: Staphylococcus haemolyticus; assay: Minimum inhibitory concentration against Staphylococcus haemolyticus L 602; format: functional; in short: as §1
Streptococcus pyogenes [3] = assay: Efficacy of compound administered perorally against Streptococcus pyogenes L 49 Septicemia in mouse; format: functional; details: po
In short: (§3)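 Mice were infected intraperitoneally with about 10^5 Strep. pyogenes L 49 cells, about 100 times the 50% lethal dose. Groups of 5–8 mice were treated once right after challenge, by the route stated in the line. ED50 (mg/kg) was derived from percentage survival at each dose on day 7 (Spearman-Kärber).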

Staphylococcus aureus = assay: Minimum inhibitory concentration against Staphylococcus aureus L 165; format: functional; in short: as §1
Streptococcus pyogenes [4] = assay: Minimum inhibitory concentration against Streptococcus pyogenes L 49; format: functional; in short: as §2
Streptococcus pyogenes [5] = assay: Efficacy of compound administered subcutaneously against Streptococcus pyogenes L 49 Septicemia in mouse; format: functional; details: sc; in short: as §3
[6] = Association constant to Ac2-L-Lys-D-Ala-D-Ala determined at pH 9; Value ranges from (9.5E4-3.5E5)
Enterococcus faecalis = assay: Minimum inhibitory concentration against Enterococcus faecalis ATCC 7080; format: functional
In short: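 Microbroth dilution MIC (µg/mL), final inoculum 10^4 cfu/mL, incubated 24 h at 37 °C in air.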

Escherichia coli = assay: Minimum inhibitory concentration against Escherichia coli L 47; format: functional; in short: as §1
Proteus vulgaris = assay: Minimum inhibitory concentration against Proteus vulgaris ATCC 881; format: functional; in short: as §1
Pseudomonas aeruginosa = assay: Minimum inhibitory concentration against Pseudomonas aeruginosa ATCC 10145; format: functional; in short: as §1

Row | MIC [1] [µg/mL] | MIC (Streptococcus pneumoniae) [µg/mL] | MIC (Staphylococcus aureus) [µg/mL] | MIC (Streptococcus pyogenes [4]) [µg/mL] | Ka [6] [M⁻¹] | MIC (Enterococcus faecalis) [µg/mL] | MIC (Escherichia coli) [µg/mL] | MIC (Proteus vulgaris) [µg/mL] | MIC (Pseudomonas aeruginosa) [µg/mL] | SMILES | MIC [2] [µg/mL] | ED50 (Streptococcus pyogenes [3]) [mg/kg] | ED50 (Streptococcus pyogenes [5]) [mg/kg]
1 | 0.063 (≈ 0.0306 µM) | 0.125 (≈ 0.0606 µM) | 0.125 (≈ 0.0606 µM) | 0.063 (≈ 0.0306 µM) | 350000 | 0.125 (≈ 0.0606 µM) |  |  |  | CC(=O)N[C@@H]1[C@H](O[C@@H]2c3ccc(c(Cl)c3)Oc3cc4cc(c3O[C@@H]3O[C@@H](CO)[C@@H](O)[C@H](O)[C@@H]3NC(=O)CCCCCCC(C)C)Oc3ccc(cc3Cl)C[C@H]3NC(=O)[C@H](N)c5ccc(O)c(c5)Oc5cc(O)cc(c5)[C@H](NC3=O)C(=O)N[C@H]4C(=O)N[C@H]3C(=O)N[C@@H]2C(=O)N[C@H](C(=O)NCCCN2CCCCNCCCC2)c2cc(O)cc(O[C@H]4O[C@H](CO)[C@@H](O)[C@@H](O)[C@@H]4O)c2-c2cc3ccc2O)O[C@@H](CO)[C@@H](O)[C@@H]1O | 0.125 (≈ 0.0606 µM) | 90 | 0.08
2 | 0.063 (≈ 0.0312 µM) | 0.125 (≈ 0.0618 µM) | 0.125 (≈ 0.0618 µM) | 0.063 (≈ 0.0312 µM) | 350000 | 0.125 (≈ 0.0618 µM) |  |  |  | CC(=O)N[C@@H]1[C@H](O[C@@H]2c3ccc(c(Cl)c3)Oc3cc4cc(c3O[C@@H]3O[C@@H](CO)[C@@H](O)[C@H](O)[C@@H]3NC(=O)CCCCCCC(C)C)Oc3ccc(cc3Cl)C[C@H]3NC(=O)[C@H](N)c5ccc(O)c(c5)Oc5cc(O)cc(c5)[C@H](NC3=O)C(=O)N[C@H]4C(=O)N[C@H]3C(=O)N[C@@H]2C(=O)N[C@H](C(=O)NCCNCCCNCCN)c2cc(O)cc(O[C@H]4O[C@H](CO)[C@@H](O)[C@@H](O)[C@@H]4O)c2-c2cc3ccc2O)O[C@@H](CO)[C@@H](O)[C@@H]1O | 0.125 (≈ 0.0618 µM) |  | 
3 | 0.063 (≈ 0.0461 µM) | 0.125 (≈ 0.0915 µM) | 0.125 (≈ 0.0915 µM) | 0.063 (≈ 0.0461 µM) |  | 0.125 (≈ 0.0915 µM) | 8 (≈ 5.86 µM) | 64 (≈ 46.8 µM) | 64 (≈ 46.8 µM) | N[C@H]1C(=O)N[C@@H]2Cc3ccc(c(Cl)c3)Oc3cc4cc(c3O)Oc3ccc(cc3Cl)[C@@H](O)[C@@H]3NC(=O)[C@H](NC(=O)[C@@H]4NC(=O)[C@@H](NC2=O)c2cc(O)cc(c2)Oc2cc1ccc2O)c1ccc(O)c(c1)-c1c(O)cc(O)cc1[C@@H](C(=O)NCCN1CCCCNCCCC1)NC3=O | 0.125 (≈ 0.0915 µM) |  | 
4 | 0.125 (≈ 0.0868 µM) | 0.25 (≈ 0.174 µM) | 0.125 (≈ 0.0868 µM) | 0.25 (≈ 0.174 µM) |  | 0.5 (≈ 0.347 µM) | > 128 | > 128 | > 128 | N[C@H]1C(=O)N[C@@H]2Cc3ccc(c(Cl)c3)Oc3cc4cc(c3O)Oc3ccc(cc3Cl)[C@@H](O)[C@@H]3NC(=O)[C@H](NC(=O)[C@@H]4NC(=O)[C@@H](NC2=O)c2cc(O)cc(c2)Oc2cc1ccc2O)c1ccc(O)c(c1)-c1c(O)cc(O)cc1[C@@H](C(=O)N1CCNCCNCCNCCNCCNCC1)NC3=O | 1 (≈ 0.695 µM) |  | 
5 | 0.063 (≈ 0.0438 µM) | 0.125 (≈ 0.087 µM) | 0.063 (≈ 0.0438 µM) | 0.063 (≈ 0.0438 µM) |  | 0.125 (≈ 0.087 µM) | 4 (≈ 2.78 µM) | 128 (≈ 89.1 µM) | 16 (≈ 11.1 µM) | NCCCN1CCCCN(CCCNC(=O)[C@H]2NC(=O)[C@H]3NC(=O)[C@H](NC(=O)[C@@H]4NC(=O)[C@H]5NC(=O)[C@@H](Cc6ccc(c(Cl)c6)Oc6cc4cc(c6O)Oc4ccc(cc4Cl)[C@H]3O)NC(=O)[C@H](N)c3ccc(O)c(c3)Oc3cc(O)cc5c3)c3ccc(O)c(c3)-c3c(O)cc(O)cc32)CCCC1 | 0.125 (≈ 0.087 µM) |  | 
6 | 0.125 (≈ 0.0665 µM) | 0.063 (≈ 0.0335 µM) | 0.125 (≈ 0.0665 µM) | 0.063 (≈ 0.0335 µM) |  | 0.125 (≈ 0.0665 µM) |  |  |  | CC(=O)N[C@@H]1[C@H](O[C@@H]2c3ccc(c(Cl)c3)Oc3cc4cc(c3O[C@@H]3O[C@@H](CO)[C@@H](O)[C@H](O)[C@@H]3NC(=O)CCCCCCC(C)C)Oc3ccc(cc3Cl)C[C@H]3NC(=O)[C@H](N)c5ccc(O)c(c5)Oc5cc(O)cc(c5)[C@H](NC3=O)C(=O)N[C@H]4C(=O)N[C@H]3C(=O)N[C@@H]2C(=O)N[C@H](C(=O)O)c2cc(O)cc(O[C@H]4O[C@H](CO)[C@@H](O)[C@@H](O)[C@@H]4O)c2-c2cc3ccc2O)O[C@@H](CO)[C@@H](O)[C@@H]1O | 8 (≈ 4.26 µM) | > 170 | 0.12

Reference: ChEMBL document CHEMBL1125337, “Synthesis and antibacterial activity of a series of basic amides of teicoplanin and deglucoteicoplanin with polyamines” (J Med Chem, 1992)
